Experimental data as given in ChEMBL document CHEMBL5058577, “EUbOPEN Chemogenomics Library 2 (Multiplex)” (2022).

System: HEK-293T
Test: Multiplex assay against HEK293T
Type: toxicity, cell-based
Details: human
Outline: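 Phenotypes for tubulin, mitochondrial mass and membrane permeability are expressed as per cents of healthy-nucleus cells. Cells were stained live at seeding with Hoechst33342, BioTracker Green Microtubule Cytoskeleton Dye, MitoTracker Red and Annexin V Alexa Fluor 680, then imaged after compound addition on a CQ1 microscope at 37°C and 5% CO2. Machine-learning gating in CellPathfinder separated Hoechst high-intensity objects from normal cells, divided normal cells by nuclear state (healthy, pyknosed, fragmented) and divided pyknosed cells into mitotic or apoptotic.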

[1] = 12 h, 1 µM, compound concentration 1 uM, replicate 1
[2] = 12 h, 1 µM, compound concentration 1 uM, replicate 2
[3] = 12 h, 10 µM, compound concentration 10 uM, replicate 1
[4] = 12 h, 10 µM, compound concentration 10 uM, replicate 2
[5] = 24 h, 1 µM, compound concentration 1 uM, replicate 1
[6] = 24 h, 1 µM, compound concentration 1 uM, replicate 2
[7] = 24 h, 10 µM, compound concentration 10 uM, replicate 1
[8] = 24 h, 10 µM, compound concentration 10 uM, replicate 2
[9] = 48 h, 1 µM, compound concentration 1 uM, replicate 1
[10] = 48 h, 1 µM, compound concentration 1 uM, replicate 2
[11] = 48 h, 10 µM, compound concentration 10 uM, replicate 1
[12] = 48 h, 10 µM, compound concentration 10 uM, replicate 2

Compound: CN1C[C@H](C(=O)N[C@]2(C)O[C@@]3(O)[C@@H]4CCCN4C(=O)[C@H](Cc4ccccc4)N3C2=O)C[C@@H]2c3cccc4[nH]cc(c34)C[C@H]21.CS(=O)(=O)O [DIHYDROERGOTAMINE MESYLATE]
- Population Apoptotic (%) [1]: 38%
- Population Fragmented Nuclei (%) [1]: 6%
- Population Healthy Nuclei (%) [1]: 84%
- Population Hoechst High Intensity Objects (%) [1]: 5%
- Population Membrane Permeable-Phenotype (%) [1]: 0%
- Population Mitochondria Different-Phenotype (%) [1]: 41%
- Population Mitotic Cells (%) [1]: 61%
- Population Normal (%) [1]: 94%
- Population Pyknosed Nuclei (%) [1]: 8%
- Population Tubulin-Different-Phenotype (%) [1]: 26%
- Total Cell Count [1]: 418
- Population Apoptotic (%) [2]: 46%
- Population Fragmented Nuclei (%) [2]: 3%
- Population Healthy Nuclei (%) [2]: 81%
- Population Mitochondria Different-Phenotype (%) [2]: 65%
- Population Mitotic Cells (%) [2]: 53%
- Population Pyknosed Nuclei (%) [2]: 14%
- Population Tubulin-Different-Phenotype (%) [2]: 17%
- Total Cell Count [2]: 285
- Population Apoptotic (%) [3]: 31%
- Population Fragmented Nuclei (%) [3]: 7%
- Population Healthy Nuclei (%) [3]: 76%
- Population Hoechst High Intensity Objects (%) [3]: 9%
- Population Membrane Permeable-Phenotype (%) [3]: 0%
- Population Mitochondria Different-Phenotype (%) [3]: 48%
- Population Mitotic Cells (%) [3]: 68%
- Population Normal (%) [3]: 90%
- Population Pyknosed Nuclei (%) [3]: 15%
- Population Tubulin-Different-Phenotype (%) [3]: 29%
- Total Cell Count [3]: 403
- Population Apoptotic (%) [4]: 53%
- Population Fragmented Nuclei (%) [4]: 5%
- Population Healthy Nuclei (%) [4]: 80%
- Population Hoechst High Intensity Objects (%) [4]: 11%
- Population Mitochondria Different-Phenotype (%) [4]: 61%
- Population Mitotic Cells (%) [4]: 46%
- Population Normal (%) [4]: 88%
- Population Pyknosed Nuclei (%) [4]: 13%
- Population Tubulin-Different-Phenotype (%) [4]: 23%
- Total Cell Count [4]: 435
- Population Apoptotic (%) [5]: 28%
- Population Fragmented Nuclei (%) [5]: 9%
- Population Healthy Nuclei (%) [5]: 80%
- Population Hoechst High Intensity Objects (%) [5]: 4%
- Population Membrane Permeable-Phenotype (%) [5]: 0%
- Population Mitochondria Different-Phenotype (%) [5]: 28%
- Population Mitotic Cells (%) [5]: 71%
- Population Normal (%) [5]: 95%
- Population Pyknosed Nuclei (%) [5]: 9%
- Population Tubulin-Different-Phenotype (%) [5]: 20%
- Total Cell Count [5]: 621
- Population Apoptotic (%) [6]: 51%
- Population Fragmented Nuclei (%) [6]: 7%
- Population Healthy Nuclei (%) [6]: 84%
- Population Hoechst High Intensity Objects (%) [6]: 3%
- Population Mitochondria Different-Phenotype (%) [6]: 41%
- Population Mitotic Cells (%) [6]: 48%
- Population Normal (%) [6]: 96%
- Population Pyknosed Nuclei (%) [6]: 8%
- Population Tubulin-Different-Phenotype (%) [6]: 12%
- Total Cell Count [6]: 341
- Population Apoptotic (%) [7]: 27%
- Population Fragmented Nuclei (%) [7]: 10%
- Population Healthy Nuclei (%) [7]: 76%
- Population Hoechst High Intensity Objects (%) [7]: 5%
- Population Membrane Permeable-Phenotype (%) [7]: 0%
- Population Mitochondria Different-Phenotype (%) [7]: 33%
- Population Mitotic Cells (%) [7]: 72%
- Population Normal (%) [7]: 94%
- Population Pyknosed Nuclei (%) [7]: 13%
- Population Tubulin-Different-Phenotype (%) [7]: 26%
- Total Cell Count [7]: 480
- Population Apoptotic (%) [8]: 32%
- Population Fragmented Nuclei (%) [8]: 9%
- Population Healthy Nuclei (%) [8]: 84%
- Population Hoechst High Intensity Objects (%) [8]: 6%
- Population Mitochondria Different-Phenotype (%) [8]: 39%
- Population Mitotic Cells (%) [8]: 67%
- Population Normal (%) [8]: 93%
- Population Pyknosed Nuclei (%) [8]: 6%
- Population Tubulin-Different-Phenotype (%) [8]: 16%
- Total Cell Count [8]: 567
- Population Apoptotic (%) [9]: 29%
- Population Fragmented Nuclei (%) [9]: 14%
- Population Healthy Nuclei (%) [9]: 78%
- Population Hoechst High Intensity Objects (%) [9]: 2%
- Population Membrane Permeable-Phenotype (%) [9]: 1%
- Population Mitochondria Different-Phenotype (%) [9]: 17%
- Population Mitotic Cells (%) [9]: 70%
- Population Normal (%) [9]: 97%
- Population Pyknosed Nuclei (%) [9]: 6%
- Population Tubulin-Different-Phenotype (%) [9]: 11%
- Total Cell Count [9]: 1011
- Population Apoptotic (%) [10]: 28%
- Population Fragmented Nuclei (%) [10]: 12%
- Population Healthy Nuclei (%) [10]: 82%
- Population Membrane Permeable-Phenotype (%) [10]: 0%
- Population Mitochondria Different-Phenotype (%) [10]: 23%
- Population Mitotic Cells (%) [10]: 71%
- Population Pyknosed Nuclei (%) [10]: 5%
- Population Tubulin-Different-Phenotype (%) [10]: 9%
- Total Cell Count [10]: 524
- Population Apoptotic (%) [11]: 22%
- Population Fragmented Nuclei (%) [11]: 15%
- Population Healthy Nuclei (%) [11]: 76%
- Population Hoechst High Intensity Objects (%) [11]: 2%
- Population Membrane Permeable-Phenotype (%) [11]: 0%
- Population Mitochondria Different-Phenotype (%) [11]: 20%
- Population Mitotic Cells (%) [11]: 77%
- Population Normal (%) [11]: 97%
- Population Pyknosed Nuclei (%) [11]: 7%
- Population Tubulin-Different-Phenotype (%) [11]: 12%
- Total Cell Count [11]: 778
- Population Apoptotic (%) [12]: 31%
- Population Healthy Nuclei (%) [12]: 77%
- Population Hoechst High Intensity Objects (%) [12]: 1%
- Population Mitochondria Different-Phenotype (%) [12]: 21%
- Population Mitotic Cells (%) [12]: 68%
- Population Normal (%) [12]: 98%
- Population Pyknosed Nuclei (%) [12]: 6%
- Population Tubulin-Different-Phenotype (%) [12]: 11%
- Total Cell Count [12]: 793
